A selection: hits, their analogues and other compounds. The true share with any hit is near 2.4%.
dFosB act = activators of delta FosB homodimer, primary screen, biochemical, fluorescence polarization, TAMRA-CDK5 oligo, single point; activation, % at 25 µM; 340,000 tested, 0.99% active; Protein FosB (Mus musculus), P13346; purified delta FosB; percent of positive-control signal above neutral wells;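 active means mean activation above about 17%, with every replicate also reaching it, limit read from the data, passing the limit was not always enough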
Target sequence (P13346 whole entry, looked up): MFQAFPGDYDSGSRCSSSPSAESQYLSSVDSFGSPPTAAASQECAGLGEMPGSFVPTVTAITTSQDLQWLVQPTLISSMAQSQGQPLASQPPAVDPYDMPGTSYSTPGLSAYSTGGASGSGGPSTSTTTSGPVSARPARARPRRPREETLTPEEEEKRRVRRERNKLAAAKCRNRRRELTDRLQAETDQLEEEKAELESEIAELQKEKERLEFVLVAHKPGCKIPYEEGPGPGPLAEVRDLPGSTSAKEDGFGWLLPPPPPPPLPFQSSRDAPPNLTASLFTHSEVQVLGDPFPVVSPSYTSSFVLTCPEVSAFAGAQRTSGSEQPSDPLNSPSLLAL
Cneo AK release = Cryptococcus neoformans cell lysis inducers, primary screen, AK release luminescence, single concentration | C. neoformans lysis, adenylate kinase release luminescence, 4 h; normalised: neutral wells 0, clomiphene wells 100 | lysis activity, % at 15 µM | 360,000 tested, 0.2% active | AID 651654, 2012;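 active means mean lysis activity across replicates of at least 80%, whatever share of replicates individually reach that level; inactive means mean lysis activity below 80%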
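Schedule: static 4 h at 37 °C with compound, 1 h detection; system: C. neoformans cells; benchmarks: Clomiphene as positive control; buffer or medium: fresh YPD medium; measure: luminescence rise reflecting yeast cell lysis; measured by: luminescent adenylate kinase detection reagent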
Env fusion inh = inhibitors of HIV-1 Env-driven cell-cell fusion, primary screen, HeLa-JRFL effector, CEM21 target cells, luciferase; inhibition, % at 12.3 µM; 360,000 tested, 1.1% active; AID 651610, 2012;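 active means mean replicate inhibition score of at least 50 and every replicate individually at or above 50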;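 further: 0% = plate neutral controls and 100% = maraviroc near 300 nM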
Rtt109 Vps75 = inhibitors of C. albicans Rtt109/Vps75 HAT, primary screen, biochemical, ThioGlo CoA-SH fluorescence, plate reader; Histone acetyltransferase RTT109 (Candida albicans (strain SC5314 / ATCC MYA-2876)), …; purified Rtt109/Vps75, 4 h; inhibition, % at 34.9 µM; 330,000 tested, 0.16% active; AID 540336, 2011;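 active means inhibition of at least 50% in every replicate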
GSIS activator = GLuc luminescence reporter in INS-1E cells, primary screen for activators of glucose-dependent secretion of insulin; 370,000 tested, 0.61% active; INS-1E GLuc reporter insulin secretion, 2-3 h; activation, % at 16.6 µM;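 active means lowest replicate activation of at least 40%, so every replicate reaches that level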;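 further: 0% = median of neutral control wells and 100% = median of IBMX positive control wells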
miR122 inh = miR-122 Renilla sensor signal increase in Huh7, primary screen, miR-122 inhibitor project, cell-based, single point, plate reader; 340,000 tested, 0.3% active; AID 602342, 2012; activation (reporter increase), % at 12.5 µM; Huh7 miR-122 Renilla luciferase sensor, 48 h; neutral wells = 0, positive control = 100;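 active means mean replicate activation score at least 90 and every replicate individually at or above 90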;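 further: higher luciferase means less miR-122 activity so hits act as miR-122 inhibitors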
Starred values were filed as active, the others as inactive; nt = no result given; [ ] = dose if it differs, or a comment.

SMILES	dFosB act	Cneo AK release	Env fusion inh	Rtt109 Vps75	GSIS activator	miR122 inh
Cc1ccc(S(=O)(=O)N2CCN(S(=O)(=O)c3ccc(C)cc3)C2c2ccccc2)cc1	2	-2	105*	8	6	8
O=C1NC(Cc2ccc(Cl)cc2)COCc2cnnn2CCC1c1ccccc1 (configuration not stated)	nt	0	11[16.7 µM]	nt	13	nt
CCOc1ccc(C(=O)COC(=O)Cc2n[nH]c(=O)c3ccccc23)cc1	-3	2	4	0	1	3
CCCC#Cc1ccc2c(c1)O[C@H](CN(C)S(=O)(=O)c1cccc(F)c1)[C@H](C)CN([C@@H](C)CO)S2(=O)=O	nt	-4	64*[16.7 µM]	nt	-7	61[16.7 µM]
COc1ccc(CCNC(=O)C(=O)NN=C2CCCCCCC2)cc1OC	2	-1	9	-8	59*	nt
O=C(c1cccc(F)c1)N1CC(=O)N2[C@H](CO)[C@H](c3ccc(-c4ccccc4F)cc3)[C@H]2C1	nt	nt	nt	nt	-13	nt
CN(C)CCCNC(=O)[C@H]1[C@H](CO)[C@H]2Cn3c(ccc(C4=CCCC4)c3=O)[C@H]2N1CCC(F)(F)F	nt	2	57*[16.7 µM]	nt	-1	nt
O=[N+]([O-])c1ccc2nc(-c3ccc(Cl)cc3)[nH]c2c1	2	nt	-103	-5	-7	nt
CCOc1ccc(-c2cc(N)n(S(=O)(=O)c3cccc4nsnc34)n2)cc1	-9	0	64*	-5	4	47
COc1cccc(CNC23CC4CC(CC(C4)C2)C3)c1OCc1ccccc1	8	8	62*	10	-47	8
CCCCCc1c(-c2ccccc2F)ncn1CCc1ccccc1OC	nt	nt	46	nt	20	nt
Cc1cc(OCc2ccc(C(=O)NN=C3CCCC3)cc2)ccc1Cl	-13	nt	0	56*	-9	nt
COC(=O)C1=C(C)N(Cc2cccc(C(F)(F)F)c2)C(=NCc2ccc(C(F)(F)F)cc2)NC1c1ccc(C(F)(F)F)cc1 (configuration not stated)	nt	nt	3	nt	815*	nt
COc1cccc(S(=O)(=O)Nc2ccc3c(c2)OC[C@H](C)NC[C@H](C)[C@@H](OC)CN(C)C3=O)c1	nt	nt	-21[16.7 µM]	nt	9	nt
CC[N+](CC)(CC)CCOc1ccc(/C=C/c2ccccc2)cc1	5	-1	22	4	-1	2
C[C@@H]1CN([C@@H](C)CO)C(=O)c2cccc(NC(=O)Nc3ccccc3)c2O[C@@H]1CN(C)Cc1ccc(C(=O)Nc2ccccc2N)cc1	nt	1	-125[16.7 µM]	nt	-6	140*[16.7 µM]
COc1ccc(/C=N/NC(=O)CCSc2nc3ccccc3s2)cc1OC	0	-1	2	-7	54*	2
COc1cc(OC)c(N(C)C(=O)c2cn(C)c(=O)c3cc(OC)c(OC)cc23)cc1Cl	-4	127*	13	1	18	nt
Cc1ccc(-c2nc(CSCC(=O)NCCCN3CCOCC3)c(C)o2)cc1	4	0	-4	-6	nt	-13
O=C(C[C@@H]1CC[C@H]2[C@@H](COC[C@H](O)CN2C(=O)Nc2ccc(Cl)cc2)O1)N1CCCCC1	nt	-2	nt	nt	-23	6[16.7 µM]
Cc1ccc(C)c(CS(=O)(=O)c2cn(CC(=O)N3CCC(C)CC3)c3ccccc23)c1	-5	3	120*	5	-17	-5
CC(C)CC#Cc1ccc2c(c1)O[C@@H](CN(C)Cc1ccccc1)[C@H](C)CN([C@H](C)CO)S2(=O)=O	nt	nt	6[16.7 µM]	nt	346*	-2[16.7 µM]
CCC(=O)Nc1ccc2c(c1)C(=O)N(C)[C@@H]1CC[C@@H](CC(=O)NCc3ccccc3)O[C@@H]1CO2	nt	1	-2[16.7 µM]	nt	-3	-3[16.7 µM]
Cc1ccc(NC(=O)c2cc(CC(C)C)nc3ccccc23)cc1	-16	8	68*	-4	-9	16
CC(=O)/C(=N/Nc1ccccc1)Sc1nnc(C(O)c2ccccc2)n1-c1ccccc1 (configuration not stated)	-7	1	-5	57*	-20	24
COc1ccc(-n2c(-c3ccc(Cl)cc3)c[n+]3c2CCc2ccccc2-3)cc1	-2	nt	38	8	-40	-7
